Test results taken from ChEMBL document CHEMBL1151255, “Cyclic peptides from a Ruegeria strain of bacteria associated with the sponge Suberites domuncula” (2004).
Converted amounts (≈) assume the structure as drawn. The source made the active and inactive calls. No cut-off for these calls is given here. Where a SMILES comes first, the peptide text is derived from it.

Key:
Bacillus spizizenii = experiment: Antimicrobial activity against Bacillus subtilis subsp. spizizenii; type: functional
Method in brief: (§1)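 MIC by twofold serial dilution in duplicate, top concentration 50 μg/mL. Test strains were B. subtilis subsp. spizizenii DSM 347, E. coli DSM 498 and S. cerevisiae DSM 70449. Growth was scored after 48 h at each strain's optimal growth temperature. Gentamycin and nystatin served as controls.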

Escherichia coli = experiment: Antimicrobial activity against Escherichia coli; type: functional, organism-based; method in brief: as §1
Saccharomyces cerevisiae = experiment: Antimicrobial activity against Saccharomyces cerevisiae; type: functional, organism-based; method in brief: as §1

SMILES | Activity (Bacillus spizizenii) | Activity (Escherichia coli) | Activity (Saccharomyces cerevisiae) | MIC (Bacillus spizizenii)
O=C1CCCNC(=O)CN1 | inactive | inactive | inactive | –
O=C(O)CC[C@@H]1NC(=O)[C@@H]2CCCN2C(=O)[C@H](CO)NC(=O)CNC1=O (cyclo(EGSP)) | – | inactive | inactive | 25 mg/L (≈ 67.5 µM)
C[C@@H]1NC(=O)[C@H]2C[C@@H](O)CN2C1=O | inactive | inactive | inactive | –
O=C1NCC(=O)N2CCC[C@@H]12 | inactive | inactive | inactive | –
C[C@@H]1NC(=O)[C@@H]2C[C@@H](O)CN2C1=O | inactive | inactive | inactive | –
O=C(O)CC[C@@H]1NC(=O)[C@@H]2CCCN2C(=O)CNC1=O (cyclo(Glu-Gly-Pro)) | – | inactive | inactive | 50 mg/L (≈ 177 µM)
O=C(O)CC[C@@H]1NC(=O)[C@@H]2CCCN2C(=O)[C@H](CCC(=O)O)NC(=O)[C@@H]2CCCN2C1=O (cyclo(EPEP)) | inactive | inactive | inactive | –
O=C1[C@@H]2C[C@@H](O)CN2C(=O)[C@@H]2CCCN12 | inactive | inactive | inactive | –
